pIC50, pKi: −log10 of the molar value.
Target: 5-hydroxytryptamine receptor 6 (Homo sapiens, UniProt P50406)
Test: Displacement of [3H]LSD form human recombinant 5HT6 receptor
How it was run: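 Membranes prepared from cells engineered to recombinantly express human 5-HT6 receptors; competitive radioligand binding with [3H]LSD; affinity reported as pKi (−log M).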

5-hydroxytryptamine receptor 6, sequence (P50406 whole entry): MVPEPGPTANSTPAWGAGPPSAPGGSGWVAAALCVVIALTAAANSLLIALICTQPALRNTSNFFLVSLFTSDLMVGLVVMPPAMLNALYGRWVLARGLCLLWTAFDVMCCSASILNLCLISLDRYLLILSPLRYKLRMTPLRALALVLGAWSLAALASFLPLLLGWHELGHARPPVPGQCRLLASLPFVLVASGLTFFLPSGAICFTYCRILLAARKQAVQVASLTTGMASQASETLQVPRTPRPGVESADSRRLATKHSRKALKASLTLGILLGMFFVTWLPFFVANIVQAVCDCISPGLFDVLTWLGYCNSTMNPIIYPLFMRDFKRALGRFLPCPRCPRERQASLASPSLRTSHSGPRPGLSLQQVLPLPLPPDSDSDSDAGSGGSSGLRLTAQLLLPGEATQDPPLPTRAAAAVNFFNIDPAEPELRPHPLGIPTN

| Compound | pKi |
| --- | --- |
| CNC(=O)NC[C@@H]1CCCc2cc(S(=O)(=O)c3cccc(F)c3)ccc21 | 9.40 |
| CN(C)C(=O)NC[C@@H]1CCCc2cc(S(=O)(=O)c3cccc(F)c3)ccc21 | 8.60 |
| CC(=O)NC[C@@H]1CCCc2cc(S(=O)(=O)c3ccccc3)cc(F)c21 | 9.50 |
| CN(C)S(=O)(=O)NC[C@@H]1CCCc2cc(S(=O)(=O)c3cccc(F)c3)ccc21 | 8.70 |
| O=S(=O)(c1cccc(F)c1)c1ccc2c(c1)CCC[C@H]2CNS(=O)(=O)C(F)(F)F | 7.50 |
| N=C(N)NC(=O)C[C@@H]1CCCc2cc(S(=O)(=O)c3cccc(F)c3)ccc21 | 9.20 |
| CC(C)(O)C(=O)NC[C@@H]1CCCc2cc(S(=O)(=O)c3cccc(F)c3)ccc21 | 8.70 |
| CS(=O)(=O)NC[C@@H]1CCCc2cc(S(=O)(=O)c3cccc(F)c3)ccc21 | 9.70 |
| CN(C[C@@H]1CCCc2cc(S(=O)(=O)c3cccc(F)c3)ccc21)S(C)(=O)=O | 9.40 |
| CC(=O)NC[C@@H]1CCCc2cc(S(=O)(=O)c3cccc(F)c3)ccc21 | 9.90 |
| CN(C)CC(=O)NC[C@@H]1CCCc2cc(S(=O)(=O)c3cccc(F)c3)ccc21 | 9.40 |
| O=C1CN(C[C@@H]2CCCc3cc(S(=O)(=O)c4cccc(F)c4)ccc32)CCN1 | 8.20 |
| O=S(=O)(c1cccc(F)c1)c1cc(F)c2c(c1)CCC[C@H]2CNCCO | 9.80 |
| COCC(=O)NC[C@@H]1CCCc2cc(S(=O)(=O)c3cccc(F)c3)ccc21 | 9.10 |
| CC(C)(C)C(=O)NC[C@@H]1CCCc2cc(S(=O)(=O)c3cccc(F)c3)ccc21 | 8.40 |
| NC(=O)NC[C@@H]1CCCc2cc(S(=O)(=O)c3cccc(F)c3)cc(F)c21 | 9.70 |
| O=C(CO)NC[C@@H]1CCCc2cc(S(=O)(=O)c3cccc(F)c3)cc(F)c21 | 9.60 |
| NS(=O)(=O)NC[C@@H]1CCCc2cc(S(=O)(=O)c3cccc(F)c3)ccc21 | 9.90 |
| NC[C@@H]1CCCc2cc(S(=O)(=O)c3cncs3)ccc21 | 9.10 |
| NC[C@@H]1CCCc2cc(S(=O)(=O)c3c[nH]c4ccccc34)ccc21 | 10.30 |

| Compound | pKi |
| --- | --- |
| COC(=O)NC[C@@H]1CCCc2cc(S(=O)(=O)c3cccc(F)c3)ccc21 | 8.80 |
| CC(=O)N(C)C[C@@H]1CCCc2cc(S(=O)(=O)c3cccc(F)c3)ccc21 | 8.80 |
| CNC(=O)CNC[C@@H]1CCCc2cc(S(=O)(=O)c3cccc(F)c3)ccc21 | 9.00 |
| O=S(=O)(c1cccc(F)c1)c1ccc2c(c1)CCC[C@H]2CNCCO | 9.90 |
| COCCNC[C@@H]1CCCc2cc(S(=O)(=O)c3cccc(F)c3)ccc21 | 9.60 |
| CNCC1CCCc2cc(S(=O)(=O)c3ccccc3)ccc21 (stereo unspecified) | 9.50 |
| O=S(=O)(c1ccccc1)c1ccc2c(c1)CCCC2CNc1ncccn1 (stereo unspecified) | 7.60 |
| CS(=O)(=O)c1cccc(S(=O)(=O)c2ccc3c(c2)CCC[C@H]3CN)c1 | 8.40 |
| O=C(CO)NC[C@@H]1CCCc2cc(S(=O)(=O)c3cccc(F)c3)ccc21 | 10.00 |
| N#Cc1cccc(S(=O)(=O)c2ccc3c(c2)CCC[C@H]3CN)c1 | 9.30 |
| NC[C@@H]1CCCc2cc(S(=O)(=O)c3cc[nH]c3)ccc21 | 9.50 |
| O=C(NC[C@@H]1CCCc2cc(S(=O)(=O)c3cccc(F)c3)ccc21)c1ncc[nH]1 | 7.80 |
| CN(C)CC1CCCc2cc(S(=O)(=O)c3ccccc3)ccc21 (stereo unspecified) | 10.20 |
| CNCC(=O)NC[C@@H]1CCCc2cc(S(=O)(=O)c3cccc(F)c3)ccc21 | 9.80 |
| CNC[C@@H]1CCCc2cc(S(=O)(=O)c3cc[nH]c3)ccc21 | 9.80 |
| Cn1ccc(S(=O)(=O)c2ccc3c(c2)CCC[C@H]3CN)c1 | 8.10 |
| NC[C@@H]1CCCc2cc(S(=O)(=O)c3cn[nH]c3)ccc21 | 8.70 |
| O=C(NC[C@@H]1CCCc2cc(S(=O)(=O)c3cccc(F)c3)ccc21)[C@H]1CCCN1 | 9.20 |
| O=S(=O)(c1cccc(F)c1)c1ccc2c(c1)CCC[C@H]2CN1CC(O)C1 | 10.00 |
| CN(C[C@@H]1CCCc2cc(S(=O)(=O)c3cccc(F)c3)ccc21)C(N)=O | 7.40 |

| Compound | pKi |
| --- | --- |
| O=S(=O)(c1cccc(F)c1)c1ccc2c(c1)CCC[C@H]2CN1CCCS1(=O)=O | 7.50 |
| N=C(N)NCC1CCCc2cc(S(=O)(=O)c3ccccc3)ccc21 (stereo unspecified) | 9.80 |
| CC(=N)NCC1CCCc2cc(S(=O)(=O)c3ccccc3)ccc21 (stereo unspecified) | 9.20 |
| O=C1CN=C(NC[C@@H]2CCCc3cc(S(=O)(=O)c4cccc(F)c4)ccc32)N1 | 10.00 |
| O=C(NC[C@@H]1CCCc2cc(S(=O)(=O)c3cccc(F)c3)ccc21)c1ccc[nH]1 | 8.30 |
| NC[C@@H]1CCCc2cc(S(=O)(=O)c3cc(F)cc4[nH]cnc34)ccc21 | 8.30 |
| NC(=O)CNC[C@@H]1CCCc2cc(S(=O)(=O)c3cccc(F)c3)ccc21 | 10.00 |
| CN(CC(N)=O)C[C@@H]1CCCc2cc(S(=O)(=O)c3cccc(F)c3)ccc21 | 8.90 |
| NC[C@@H]1CCCc2cc(S(=O)(=O)c3ccccc3)ccc21 | 9.80 |
| NC[C@@H]1CCCc2cc(S(=O)(=O)c3cccc(O)c3)ccc21 | 9.60 |
| COc1cccc(S(=O)(=O)c2ccc3c(c2)CCC[C@H]3CN)c1 | 9.40 |
| NC[C@@H]1CCCc2cc(S(=O)(=O)c3cccc(F)c3)ccc21 | 10.10 |
| O=S(=O)(O)CCCNC[C@@H]1CCCc2cc(S(=O)(=O)c3cccc(F)c3)ccc21 | 8.90 |
| NCC(=O)NC[C@@H]1CCCc2cc(S(=O)(=O)c3cccc(F)c3)ccc21 | 9.50 |
| NC[C@@H]1CCCc2cc(S(=O)(=O)Cc3ccccc3)ccc21 | 6.80 |
| NC[C@@H]1CCCc2cc(S(=O)(=O)C3CCCCC3)ccc21 | < 6.00 |
| CN(C[C@@H]1CCCc2cc(S(=O)(=O)c3cccc(F)c3)ccc21)S(N)(=O)=O | 8.40 |
| CNS(=O)(=O)NC[C@@H]1CCCc2cc(S(=O)(=O)c3cccc(F)c3)ccc21 | 9.00 |
| NC(=O)NC[C@@H]1CCCc2cc(S(=O)(=O)c3cccc(F)c3)ccc21 [LANDIPIRDINE] | 9.70 |

Target: Cytochrome P450 2D6 (Homo sapiens, UniProt P10635)
Sequence (P10635 whole entry): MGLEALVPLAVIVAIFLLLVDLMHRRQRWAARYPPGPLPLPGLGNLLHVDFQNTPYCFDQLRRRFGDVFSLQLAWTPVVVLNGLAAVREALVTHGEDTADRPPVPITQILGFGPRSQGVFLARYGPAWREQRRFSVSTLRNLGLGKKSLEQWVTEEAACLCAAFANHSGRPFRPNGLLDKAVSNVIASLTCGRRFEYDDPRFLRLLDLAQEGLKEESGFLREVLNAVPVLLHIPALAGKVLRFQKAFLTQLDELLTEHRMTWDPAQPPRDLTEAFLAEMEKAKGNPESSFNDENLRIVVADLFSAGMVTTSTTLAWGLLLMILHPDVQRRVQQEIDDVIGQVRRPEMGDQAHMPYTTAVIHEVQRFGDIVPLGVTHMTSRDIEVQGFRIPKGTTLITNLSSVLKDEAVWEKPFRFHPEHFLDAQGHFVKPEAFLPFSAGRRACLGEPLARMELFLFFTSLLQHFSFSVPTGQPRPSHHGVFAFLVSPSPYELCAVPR
Test: Inhibition of CYP2D6
Assay type: ADME

| Compound | pIC50 |
| --- | --- |
| N=C(N)NCC1CCCc2cc(S(=O)(=O)c3ccccc3)ccc21 (stereo unspecified) | > 7.30 |

System: not listed separately
Test: Inhibition of CYP450
Assay type: ADME

| Compound | pIC50 |
| --- | --- |
| CC(=O)NC[C@@H]1CCCc2cc(S(=O)(=O)c3ccccc3)cc(F)c21 | < 4.82 |

Source: ChEMBL document CHEMBL1155479, “Highly potent, non-basic 5-HT6 ligands. Site mutagenesis evidence for a second binding mode at 5-HT6 for antagonism” (Bioorg Med Chem Lett, 2010)
